Shown are actives, neighbours in structure and some others; about 0.63% of the full set was active somewhere.
IDE inh – human IDE inhibitors in live cells, primary screen, fluorescence polarization, HEK cells, FAbetaB substrate. AID 434962, 2010. inhibition, % at 5.59 µM. 320,000 compounds, 0.41% hits. FAbetaB cleavage. Insulin-degrading enzyme (Homo sapiens), P14735;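 active means percent inhibition above the average of all tested compounds plus 3 SD, set per screening campaign, cut at about 16% in these data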;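 further: IDE supplied by intact live HEK cells; FP after avidin binding of uncleaved biotin substrate so inhibition keeps polarization high; 0% = DMSO wells and 100% = 60 µM reference IDE inhibitor Ii1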
TRPML3 agonist – human TRPML3 channel agonists, primary screen, cell-based, HEK293 TRPML3-YFP, Fluo-8 calcium fluorescence, 3 µM. AID 1448, 2008. 220,000 compounds, 0.29% hits. Mucolipin-3 (Homo sapiens), Q8TDD5. activation, % at 3 µM. 100% = the carbachol control signal;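 active means activation above its plate's cutoff, the mean activation of the plate's test wells plus 3 SD, cut at about 12% in these data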;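 further: 0% = DMSO only wells and 100% = carbachol wells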
Target sequence (Q8TDD5 whole entry, looked up): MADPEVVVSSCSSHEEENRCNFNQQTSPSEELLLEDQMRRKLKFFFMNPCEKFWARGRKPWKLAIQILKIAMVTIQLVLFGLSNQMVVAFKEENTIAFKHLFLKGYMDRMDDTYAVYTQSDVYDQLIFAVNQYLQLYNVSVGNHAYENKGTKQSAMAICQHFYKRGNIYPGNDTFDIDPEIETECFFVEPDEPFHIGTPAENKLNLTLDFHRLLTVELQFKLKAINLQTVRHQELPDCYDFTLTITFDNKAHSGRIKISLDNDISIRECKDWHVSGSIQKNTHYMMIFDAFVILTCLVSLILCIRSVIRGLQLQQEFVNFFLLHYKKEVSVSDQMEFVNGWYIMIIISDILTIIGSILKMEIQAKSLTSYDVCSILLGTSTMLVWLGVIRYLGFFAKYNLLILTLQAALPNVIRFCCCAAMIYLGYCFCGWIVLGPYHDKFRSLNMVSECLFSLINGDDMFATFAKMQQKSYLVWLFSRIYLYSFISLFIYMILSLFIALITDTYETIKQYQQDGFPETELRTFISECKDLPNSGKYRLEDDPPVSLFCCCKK
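Material: TRPML3-YFP stable HEK293 cells | Dosing: One concentration, 3 µM nominal, 0.3% DMSO | Timing: 125 s total fluorescence read per well | Technique: Fluo-8 calcium dye fluorescence, ex 470-495, em 515-575 nm | Measure: Percent activation from peak-to-basal fluorescence ratio, scaled between DMSO and carbachol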
IDE act – human IDE activators in live cells, primary screen, fluorescence polarization, HEK cells, FAbeta-B substrate; Insulin-degrading enzyme (Homo sapiens), P14735; FAbeta-B cleavage; 0% vehicle, 100% cell-free pure enzyme wells; activation, % at 5.96 µM; 340,000 compounds, 0.073% hits;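 active means activation above the mean of all tested compounds plus 3 SD, set per screening campaign, cut at about 17% in these data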
TRPN1 ag – zebrafish TRPN1 channel agonists, primary screen, cell-based, HEK293, calcium fluorescence; activation, % at 3 µM; HEK293 zebrafish TRPN1-YFP, Fluo-8 calcium fluorescence; 100% = response to 87 µM carbachol; 220,000 compounds, 0.18% hits;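 active means activation above its plate's cutoff, the mean activation of test wells on that plate plus 3 SD, cut at about 19% in these data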;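 further: 0% = DMSO alone and 100% = 87 µM carbachol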
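Material: zebrafish TRPN1-YFP in HEK293 cells. Doses: one dose of 3 µM, 0.3% DMSO. Incubation: dye 1 h 37 °C plus 30 min RT. Measured by: intracellular calcium fluorescence with Fluo-8.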
IDE inh confirm – human IDE inhibitors in live cells, confirmation, fluorescence polarization, HEK cells, FAbetaB substrate; inhibition, % at 5.59 µM; shares compounds with IDE inh; FAbetaB cleavage; 1,200 compounds, 51% hits;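 active means mean inhibition across triplicate wells above the cutoff set by the earlier primary insulin-degrading enzyme screen, cut at about 16% in these data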;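 further: 0% = DMSO wells and 100% = 60 µM reference IDE inhibitor Ii1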
HEK293 tox – cytotoxicity in HEK cells, cytotoxicity control for IDE inhibitor project, cell-based, luminescence; shares compounds with IDE inh; HEK293 cytotoxicity, ATP luminescence; inhibition, % at 5.59 µM; 1,200 compounds, 28% hits; in the data active means inhibition above about 22%;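 further: 0% = vehicle wells and 100% = reference cytotoxic drug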
IDE FP artifact – fluorescent or optically active artefacts, dose response, artefact control for IDE inhibitor project, biochemical, fluorescence polarization; shares compounds with IDE inh; FP counterscreen for fluorescent artifacts, IDE probe project; IC50, µM; 30 tested, under 10 active; AID 588718, 2011; call rule not given here
* hit, by the source's call.

Results for O=C(Nc1ccc(-c2nc3ccccc3s2)cc1)c1cc(-n2cnnc2)ccc1Cl ?
IDE inh: 22*; TRPML3 agonist: 2; IDE act: -8; TRPN1 ag: 5; IDE inh confirm: 5; HEK293 tox: 67*

Results for C=CC(C)(C)O[C@@H]1O[C@H](CO)[C@@H](O)[C@H](O)[C@H]1O ?
IDE inh: 10; IDE act: -1

Results for Cc1ccc(C(=O)C(OC(=O)CNC(=O)c2ccc(Cl)cc2)c2ccccc2)cc1 (configuration not stated) ?
IDE inh: 17*; TRPML3 agonist: 0; IDE act: 3; TRPN1 ag: 0; IDE inh confirm: 1; HEK293 tox: 10

How did CCOc1ccccc1-n1c(SCC(N)=O)nnc1-c1cccnc1 do in these assays?
IDE inh: 17*; TRPML3 agonist: 1; IDE act: -33; TRPN1 ag: 3; IDE inh confirm: 13; HEK293 tox: 9

Results for Cc1ccc2nc(SCC(=O)Nc3ccc4sc(C)nc4c3)c(C#N)cc2c1 ?
IDE inh: -5; TRPML3 agonist: 0; IDE act: 2; TRPN1 ag: 0

What do the screens show for `CCc1cccc(NC(=O)CCSCCC(=O)Nc2cccc(CC)c2)c1`?
IDE inh: -4; TRPML3 agonist: 0; IDE act: 1; TRPN1 ag: -2

How did C[C@H](NC(=O)c1ccccc1Cl)C(=O)OCc1cn2cc(Cl)ccc2n1 do in these assays?
IDE inh: 1; IDE act: 4

How did CCN(CC)c1ccc(/C=C(/C#N)C(=O)NC(C)C)o1 do in these assays?
IDE inh: 27*; TRPML3 agonist: 7; IDE act: -32; TRPN1 ag: 10; IDE inh confirm: 30*; HEK293 tox: 13

How did COCCNC(=O)CCN1N=C(c2ccccc2)CCC1=O do in these assays?
IDE inh: 2; IDE act: 3

How did Nc1oc2ccc(F)cc2c(=O)c1C=O do in these assays?
IDE inh: 9; TRPML3 agonist: 1; IDE act: 5; TRPN1 ag: 0

Results for C=CCNc1ncnc2c1[nH]c1ccc(Cl)cc12 ?
IDE inh: 30*; TRPML3 agonist: 6; IDE act: -30; TRPN1 ag: 8; IDE inh confirm: 13; HEK293 tox: 47*

What do the screens show for `CCOC(=O)CN1C(=O)S/C(=C/c2ccc(N3CCCCC3)o2)C1=O`?
IDE inh: 19*; TRPML3 agonist: 1; IDE act: -38; TRPN1 ag: 2; IDE inh confirm: 69*; HEK293 tox: 7

How did COc1ccc(CNC(=O)N2CCN(c3cccc(C)c3C)CC2)cc1OC do in these assays?
IDE inh: 17*; IDE act: -1; IDE inh confirm: 6; HEK293 tox: 13

Results for O=C1/C(=C/c2ccc(O)cc2)SC(=S)N1CC1CCCO1 (configuration not stated) ?
IDE inh: 87*; TRPML3 agonist: 4; IDE act: -119; TRPN1 ag: 9; IDE inh confirm: 167*; HEK293 tox: 12

What do the screens show for `COc1cc(SSc2cc(OC)cc([N+](=O)[O-])c2N)c(N)c([N+](=O)[O-])c1`?
IDE inh: 21*; TRPML3 agonist: 0; IDE act: -27; TRPN1 ag: 1; IDE inh confirm: 18*; HEK293 tox: 24*

How did Cc1cccc(NC(=O)C2CCCN(S(=O)(=O)c3ccc4[nH]c(=O)ccc4c3)C2)c1 (configuration not stated) do in these assays?
IDE inh: 1; IDE act: 5

How did Cc1cccc(-c2nnc(SCc3nc4ccccc4[nH]3)n2Cc2ccco2)c1 do in these assays?
IDE inh: 37*; TRPML3 agonist: -1; IDE act: -20; TRPN1 ag: 4; IDE inh confirm: 31*; HEK293 tox: 21; IDE FP artifact: >55

How did COc1ccc(N(CC(=O)Nc2ccc(Cl)cc2)S(=O)(=O)c2c(C)n[nH]c2C)cc1 do in these assays?
IDE inh: 6; IDE act: 2

Results for Nc1ccc2c3c(cccc13)CC2 ?
IDE inh: 43*; TRPML3 agonist: 20*; IDE act: -5; TRPN1 ag: 42*; IDE inh confirm: 3; HEK293 tox: 4

What do the screens show for `Cc1ccc2c(c1)C1NC(=S)NC(C)(O2)C1C(=O)Nc1ccc(Cl)cc1` (configuration not stated)?
IDE inh: 17*; TRPML3 agonist: 0; IDE act: -12; TRPN1 ag: 2; IDE inh confirm: 9; HEK293 tox: 13

Results for CC1=C(C(=O)OCC(C)C)C(c2ccc(F)cc2)NC(=O)N1 (configuration not stated) ?
IDE inh: 6; TRPML3 agonist: -2; IDE act: -12; TRPN1 ag: -2

What do the screens show for `Cc1ccc(S(=O)(=O)N(C)c2cc(S(=O)(=O)N3CCOCC3)c(C)cc2C)cc1`?
IDE inh: -5; IDE act: 2

How did Cc1c(Cl)cc(C(C)C)c(O)c1CN1CCOCC1 do in these assays?
IDE act: 2

How did COC(=O)c1ccc(C2C(C#N)=C(N)Oc3cc(N)ccc32)cc1 (configuration not stated) do in these assays?
IDE inh: 0; IDE act: 3

What do the screens show for `C=CCn1c(O)c(N=NC(=S)Nc2ccccc2F)c2ccccc21`?
IDE inh: 4; TRPML3 agonist: 0; IDE act: -6; TRPN1 ag: -1

Results for Cc1ccc([N+](=O)[O-])cc1S(=O)(=O)NCC1COc2ccccc2O1 (configuration not stated) ?
IDE inh: 0; IDE act: 3

What do the screens show for `CSC1=NSC2=NC(=O)/C(=C/c3coc4ccccc4c3=O)C(=N)N12`?
IDE inh: 72*; TRPML3 agonist: 10; IDE act: -68; TRPN1 ag: 36*; IDE inh confirm: 45*; HEK293 tox: 6

How did O=C(CNC(=O)c1ccccc1)OC(C(=O)c1ccccc1)c1ccccc1 (configuration not stated) do in these assays?
IDE inh: -3; TRPML3 agonist: 0; IDE act: -5; TRPN1 ag: -1

Screening data from PubChem BioAssay.
